Compound activity from PubChem.
Compounds with a hit are over-represented: about 1.8% of the library has one in this group of screens.
NPY Y2 blocker = blocks the human neuropeptide Y Y2 receptor. inhibition, % at 2.7 µM. NPY-Y2 expressing cells, antagonist mode. 140,000 tested, 0.99% active. P49146
Target sequence (P49146 whole entry, looked up): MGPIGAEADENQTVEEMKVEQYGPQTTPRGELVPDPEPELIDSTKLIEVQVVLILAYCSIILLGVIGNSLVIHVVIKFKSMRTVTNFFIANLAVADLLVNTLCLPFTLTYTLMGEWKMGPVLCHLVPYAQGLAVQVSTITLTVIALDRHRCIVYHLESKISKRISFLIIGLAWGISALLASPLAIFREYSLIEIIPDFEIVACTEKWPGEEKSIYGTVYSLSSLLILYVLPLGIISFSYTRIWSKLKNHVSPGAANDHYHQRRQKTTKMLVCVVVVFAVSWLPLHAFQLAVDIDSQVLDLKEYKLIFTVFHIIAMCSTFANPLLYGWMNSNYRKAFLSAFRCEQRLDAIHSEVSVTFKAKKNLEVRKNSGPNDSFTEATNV
NPY-Y1 antag = blocks the human neuropeptide Y Y1 receptor. P25929. HEK293-CNG Y1 cells, membrane potential fluorescence; NPY at EC95, then isoproterenol. inhibition, % at 3.6 µM. 200,000 tested, 1% active. AID 1040;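 active = inhibition above the campaign mean inhibition of all tested compounds plus 3 SD, cut at about 20% in these data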
Target sequence (P25929 whole entry, looked up): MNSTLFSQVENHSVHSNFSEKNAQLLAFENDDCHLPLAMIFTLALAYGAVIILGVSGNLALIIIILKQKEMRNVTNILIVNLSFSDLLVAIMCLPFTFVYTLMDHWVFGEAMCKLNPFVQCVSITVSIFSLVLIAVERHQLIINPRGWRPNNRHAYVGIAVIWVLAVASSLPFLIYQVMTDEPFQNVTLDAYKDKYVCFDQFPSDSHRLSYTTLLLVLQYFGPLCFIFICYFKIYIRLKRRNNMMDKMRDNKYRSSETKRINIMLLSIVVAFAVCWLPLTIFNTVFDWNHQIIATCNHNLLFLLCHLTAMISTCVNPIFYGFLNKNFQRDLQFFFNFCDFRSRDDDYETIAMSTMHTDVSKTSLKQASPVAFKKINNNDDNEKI
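System: HEK293 cells with Y1 receptor plus CNG channel / Probe or stimulus: NPY 25 nM then isoproterenol 1 µM plus Ro 20-1724 25 µM / Compound: one concentration, 3.6 µM, in 0.4% DMSO / Schedule: compound incubation 1 h at room temperature, readout 45 min post-stimulation / Measured by: membrane potential fluorescence / Read-out: % inhibition of NPY effect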
NPY2 pot ag = human NPY-Y2 potentiation or agonism, primary screen. P49146. 220,000 tested, 0.45% active. cells expressing NPY-Y2, potentiator/agonist read-out. activation, % at 3.6 µM; in the data active = activation above about 27%;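 note: cells stimulated with NPY near EC25 plus isoproterenol at EC100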
NPY-Y1 PAM-ag = potentiators or agonists of human neuropeptide Y receptor Y1. activation, % at 3.6 µM. NPY-Y1 expressing cells, potentiator/agonist activation. AID 1304. 220,000 tested, 0.37% active. P25929; in the data active = activation above about 33%, passing the limit was not always enough;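 note: cells stimulated with NPY at EC10 then isoproterenol at EC100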
NPY-Y1 ant conf = confirmation of human neuropeptide Y receptor Y1 antagonists; AID 1254; shares compounds with NPY-Y1 antag; inhibition, % at 3.6 µM; 1,200 tested, 21% active; HEK293-CNG NPY-Y1, membrane potential fluorescence, cAMP; NPY challenge against isoproterenol-raised cAMP; in the data active = inhibition above about 20%
NPY-Y2 antag ct = human NPY-Y2 antagonism in NPY-Y1 counter-screen; shares compounds with NPY-Y1 antag; HEK293 NPY-Y2 CNG membrane potential fluorescence; cells given NPY, then isoproterenol; inhibition, % at 3.6 µM; 1,200 tested, 28% active; AID 1255
Of the large screens only hits and unclear results are named; the others gave an inactive call (follow-up assays come after a bar, where shown); ! = not confirmed by another sample. Cut-off read from the data, not from the text of the source, unless noted: active = inhibition above about 17%; inactive = the rest.

CCCc1[nH]nc2c1C(c1ccsc1)C(C#N)=C(N)O2 (configuration not stated)	NPY-Y1 antag 40 (no result: NPY Y2 blocker) | NPY-Y1 ant conf 38 | NPY-Y2 antag ct 22
CC1CC1c1ccc(/C=C(\C#N)C(=O)Nc2ccccc2Cl)o1 (configuration not stated)	NPY-Y1 antag 23.3 | NPY-Y1 ant conf inactive | NPY-Y2 antag ct inactive
Cc1cccc(Nc2nnc(SCC(=O)N(C)C3CCS(=O)(=O)C3)s2)c1C (configuration not stated)	none
O=C(O)CCSc1ccc2ccccc2n1	none
Cc1cc(C)n(C(=O)CCCn2nc(C)c([N+](=O)[O-])c2C)n1	none (no result: NPY Y2 blocker)
COc1cc2c(cc1Cl)/C(=C\CCN(C)C)c1ccccc1S2	NPY-Y1 antag 29.1 | NPY-Y1 ant conf inactive | NPY-Y2 antag ct 17.7
CC(=O)OCC[N+](C)(C)C	NPY-Y1 antag 27 | NPY-Y1 ant conf 29 | NPY-Y2 antag ct 18!
CC(/C=C/C(=O)c1ccc(C)cc1)=C\c1ccccc1	none
COCCN1Cc2cccc(C(=O)Nc3cc(OC)ccc3OC)c2C1=O	NPY-Y1 antag 34.1 | NPY-Y1 ant conf 26.6 | NPY-Y2 antag ct 62.4
O=S(=O)(c1cccs1)N1CCC(CO)(Cc2ccc(Cl)cc2)CC1	none (no result: NPY Y2 blocker)
COc1ccc2c(c1)C(C)=CC(C)(C)N2S(=O)(=O)c1ccc(C)cc1	NPY-Y1 antag 36 (no result: NPY Y2 blocker) | NPY-Y1 ant conf inactive | NPY-Y2 antag ct inactive
Cc1c(CNC2CCCC2)c(C(=O)O)c(C)n1Cc1ccccc1	none
Cc1nc(NCCc2ccccc2F)c(C#N)c(C)c1[N+](=O)[O-]	NPY-Y1 antag 29.2 | NPY-Y1 ant conf inactive | NPY-Y2 antag ct inactive
Cc1cnc(C(=O)Nc2ccccc2-c2nnn(CC(=O)NC3CCCC3)n2)cn1	none
Cc1ccnc(N2CCN(C(=O)CSc3nc4ccccc4nc3N3CCC(C)CC3)CC2)c1	NPY-Y1 antag 23.8 (no result: NPY Y2 blocker) | NPY-Y1 ant conf inactive | NPY-Y2 antag ct inactive
Fc1ccc(C(c2nnnn2Cc2ccco2)N2CCN(C3CCCCC3)CC2)cc1 (configuration not stated)	NPY-Y1 antag 29 | NPY-Y1 ant conf inactive | NPY-Y2 antag ct inactive
CCCCOc1ccc(C(=O)OC(C)CN(C)C)cc1 (configuration not stated)	NPY-Y1 antag 24.0 | NPY-Y1 ant conf inactive | NPY-Y2 antag ct inactive
COc1ccc(C(=O)CSc2nc3ccc([N+](=O)[O-])cc3[nH]2)cc1	none
Cc1ccccc1NC(=O)c1ccccc1NC(=O)Cc1cccc2ccccc12	none
C/C=C(/C)C(=O)OC1c2c(ccc3ccc(=O)oc23)OC(C)(C)C1OC(=O)/C(C)=C\C (configuration not stated)	NPY-Y1 antag 22 (no result: NPY Y2 blocker) | NPY-Y1 ant conf inactive | NPY-Y2 antag ct 31
COc1ccc(/C=C(\C#N)C(=O)NCC(c2ccc(F)cc2)N2CCOCC2)cc1 (configuration not stated)	none (no result: NPY Y2 blocker, NPY-Y1 antag)
Cc1ccc(-n2cc(CNCC3CC(=O)N(C4CC4)C3)c(-c3cccc(C)c3)n2)cc1 (configuration not stated)	NPY-Y1 antag 21.8 (no result: NPY Y2 blocker) | NPY-Y1 ant conf inactive | NPY-Y2 antag ct inactive
COc1ccc(C2c3[nH]c4ccccc4c3CCN2CCCn2cccn2)c(C)c1C (configuration not stated)	NPY-Y1 antag 36.4 (no result: NPY Y2 blocker) | NPY-Y1 ant conf inactive | NPY-Y2 antag ct 19.6
COc1ccccc1-n1c(-c2ccccc2)c[n+]2c1CCc1ccccc1-2	NPY-Y1 antag 33.3 (no result: NPY Y2 blocker) | NPY-Y1 ant conf 20.5! | NPY-Y2 antag ct inactive
CCOC(=O)c1ccc(CNC(=O)CSc2nnnn2-c2ccc(Cl)cc2)o1	NPY-Y1 antag 20.4 | NPY-Y1 ant conf inactive | NPY-Y2 antag ct inactive
CC(C)c1ccc(-n2c(-c3ccccc3)c[n+]3c2CCc2ccccc2-3)cc1	NPY-Y1 antag 115.5 (no result: NPY Y2 blocker) | NPY-Y1 ant conf 112.0 | NPY-Y2 antag ct 76.7
CC(=O)N(CCC(Cc1ccccc1)c1ccc2c(c1)OCO2)Cc1ccc(Cl)cc1 (configuration not stated)	none
COC(=O)c1sccc1NC(=O)CSc1cccc(Cl)c1Cl	NPY-Y1 antag 23.6 | NPY-Y1 ant conf inactive | NPY-Y2 antag ct inactive
CN(C)c1ccc(-c2nn3c(-c4ccc(Cl)cc4)nnc3s2)cc1	none
CN(Cc1ccccc1)c1ccc(C(=O)O)cc1[N+](=O)[O-]	none
CCc1ccc(/C=C\C(=O)N2CCc3ccccc3C2)cc1	NPY-Y1 antag 21.2 | NPY-Y1 ant conf inactive | NPY-Y2 antag ct inactive
COc1ccccc1C1(CC(=O)Nc2nccs2)CCOC(C(C)C)C1 (configuration not stated)	none
COc1ccc(-n2c3c(cc(C#N)c2=O)C(=O)CCC3)cc1	none (no result: NPY Y2 blocker)
CCOC(=O)c1cc(-c2cccs2)nc2c1c(C)nn2-c1ccccn1	NPY-Y1 antag 62 (no result: NPY Y2 blocker) | NPY-Y1 ant conf 47 | NPY-Y2 antag ct 22
Cc1cccc2cc(CN(Cc3ccco3)C(=O)Nc3cccc(C#N)c3)c(Cl)nc12	NPY-Y1 antag 34 | NPY-Y1 ant conf inactive | NPY-Y2 antag ct inactive
Cc1cccc(C)c1NC(=S)N(Cc1ccccc1)Cc1cccs1	NPY-Y1 antag 38.0 (no result: NPY Y2 blocker) | NPY-Y1 ant conf inactive | NPY-Y2 antag ct 20.1
CCNC(=O)N1c2ccc(OCC)cc2C(C)=CC1(C)C	none
CSc1cc(-c2ccccc2)n(Cc2ccc(Cl)cc2Cl)c(=O)c1C#N	NPY-Y1 antag 24.3 | NPY-Y1 ant conf inactive | NPY-Y2 antag ct inactive
COc1cccc(C2=NN(C(=O)c3ccc(C)o3)C(O)(C(F)(F)F)C2)c1 (configuration not stated)	NPY-Y1 antag 30.6 (no result: NPY Y2 blocker) | NPY-Y1 ant conf inactive | NPY-Y2 antag ct inactive
CC1=CC(C)(C)N(C(=O)CNC2CCCCC2)c2cc(C)ccc21	NPY-Y1 antag 25 (no result: NPY Y2 blocker) | NPY-Y1 ant conf 21 | NPY-Y2 antag ct inactive
Cc1ccc(S(=O)(=O)CCSc2n[nH]c(=O)n2-c2ccc3c(c2)OCCO3)cc1	none (no result: NPY Y2 blocker, NPY-Y1 antag)
CCN(CC)c1ccc(NC(=O)COC(=O)CSc2ccc(Br)cc2C)cc1	none
Cc1ccccc1NC(=S)NC(=O)c1cc(-c2ccccc2)nc2ccccc12	NPY-Y1 antag 21.3 | NPY-Y1 ant conf 27.8 | NPY-Y2 antag ct 37.9
Clc1ccc(-c2nn3c(C4COc5ccccc5O4)nnc3s2)cc1 (configuration not stated)	NPY-Y1 antag 24.9 | NPY-Y1 ant conf inactive | NPY-Y2 antag ct inactive
Cc1cc(NC(=O)CC2CCCC2)n(-c2nc3ccccc3[nH]2)n1	NPY-Y1 antag 20.6 | NPY-Y1 ant conf inactive | NPY-Y2 antag ct inactive
C=CCNCc1cccn1-c1ccccc1	none
Cc1cc(/C=C2/SC(=S)N(c3cccc(C(F)(F)F)c3)C2=O)c(C)n1-c1cccnc1	NPY-Y1 antag 48.3 | NPY-Y1 ant conf 35.1 | NPY-Y2 antag ct 24.4
Cc1cc(OCC(=O)N2CCc3ccccc3C2)c2c(-c3ccccc3)cc(=O)oc2c1	NPY-Y1 antag 20.8 | NPY-Y1 ant conf inactive | NPY-Y2 antag ct inactive
CCCn1nc(-c2nnc(-c3ccc(C)c(C)c3)o2)c2ccccc2c1=O	none
COc1cc2c(cc1OC)C(=O)CC(C)S2 (configuration not stated)	none
